The values below come from ChEMBL document CHEMBL1134313, “Synthesis and biological evaluation of myoseverin derivatives: microtubule assembly inhibitors” (J Med Chem, 2001).

SMILES strings stand for the structures.

Data set [1] relates to U-937. In words: Growth inhibition of human U937 cells. In kind it is functional. Put shortly:
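Proliferating U937 human leukemic cells were exposed to the compounds. Potency is reported as GI50, the concentration giving 50% growth inhibition. Toxicity was checked separately at up to 100 µM, as LC50.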

Another data set has as its target Tubulin (Bos taurus, UniProt Q6B856+Q862L2+Q862F3). Briefly: Inhibition of tubulin polymerization using bovine brain tubulin. In kind it is functional.
The subject of data set [2] is U-937. In words: Toxicity towards human U937 cells. In kind it is cell-based.

In the case of `COc1ccc(CNc2nc(NCc3ccc(OC)cc3)c3ncn(C4CCC4)c3n2)cc1`, in the data set on U-937 [1], the GI50 (usually the concentration at which growth is held to half of that of the control) is 5 µM. In addition, the IC50 (commonly the concentration that inhibits the measured activity by half) on Tubulin was 5 µM.
In the data set with U-937 [1], `CCn1cnc2c(NCc3ccc(OC)cc3)nc(NCc3ccc(OC)cc3)nc21` came in with a GI50 of 6 µM. This molecule also had an IC50 against Tubulin of 25 µM.
For `COc1ccc(CNc2nc(NCc3ccc(OC)cc3)c3ncn(C4CCOC4)c3n2)cc1` (stereo unspecified) the same measures were 4 µM and 5 µM.
For the molecule `COc1ccc(CNc2nc(NCc3ccc(OC)cc3)c3ncn(C(C)C)c3n2)cc1` [MYOSEVERIN], the GI50 in the data set with U-937 [1] was determined as 4 µM. On Tubulin, this molecule showed a 50% inhibitory concentration (IC50) of 8 µM.
For `COc1ccc(CNc2nc(NCc3ccc(OC)cc3)c3[nH]cnc3n2)cc1` the same measures were 18 µM and 50 µM.
For `COc1ccc(CNc2nc(NCc3ccc(OC)cc3)c3ncn(C)c3n2)cc1` the same measures were 12 µM and 25 µM.
For the molecule `COc1ccc(CNc2nc(NCc3ccc(OC)cc3)c3ncn(C4CCCCC4)c3n2)cc1`, the GI50 with U-937 [1] stood at 0.2 µM. On Tubulin, this molecule yielded an IC50 of 2 µM.
For `COc1ccc(CNc2nc(NCc3ccc(OC)cc3)c3ncn(C4CCCC4)c3n2)cc1` the same measures were 2 µM and 3 µM.
As for `COc1ccc(CNc2nc(NCc3ccc(OC)cc3)c3ncn(C4CCNCC4)c3n2)cc1`, the LC50 (in general, the concentration lethal to half of the exposed cells or organisms) in the data set with U-937 [2] was 40 µM. The same molecule registered a GI50 with U-937 [1] of 6 µM. Also, the IC50 at Tubulin is 5 µM.
With `COc1ccc(CNc2nc(NCc3ccc(OC)cc3)c3ncn(C4CCC(O)CC4)c3n2)cc1` (stereo unspecified), in the data set with U-937 [1], the GI50 stood at 2 µM. Besides, the IC50 on Tubulin is 3 µM.
